The source made the active and inactive calls. The calls are words filed in the database; no cut-off is given here.
How the values were obtained:
Assay type in all cases: cell-based
[1] = (§1) Inhibition of TNF-alpha/IFN-gamma/IL-1beta-induced human CXCL10 (972 bp) promoter activity expressed in human DLD1 cells after 24 hrs by luciferase reporter assay; details: DLD-1, 24 h
How it was run: (§2)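 DLD-1 in 24-well plates, switched to 0.5% FCS without antibiotics a day before lipofection (Lipofectamine 2000, 0.8 µg plasmid) with 972 bp CXCL10 promoter, NF-κB, GAS/Stat1 or ISRE luciferase reporters plus pRL-CMV. Stimulated 24 h with 10 ng/mL TNF-α, 10 ng/mL IFN-γ, 5 ng/mL IL-1β ± compound; Dual-Glo firefly/Renilla read. Stimulation-only = 100%; mean ± SEM, ≥3 experiments.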

[2] = system: DLD-1; experiment: as §1; how it was run: as §2
[3] = Inhibition of TNF-alpha/IFN-gamma/IL-1beta-induced human CXCL10 (972 bp) promoter activity expressed in human DLD1 cells after 24 hrs by […]-driven luciferase reporter assay; details: DLD-1, 24 h; how it was run: as §2
[4] = target: T1, Signal transducer and activator of transcription 1-alpha/beta (Homo sapiens) (UniProt P42224); experiment: Inhibition of Stat1 (unknown origin)-induced human CXCL10 (972 bp) promoter activity expressed in TNF-alpha/IFN-gamma/IL-1beta-stimulated human DLD1 cells after 24 hrs by luciferase reporter assay; details: DLD-1; how it was run: as §2
T1 sequence (whole entry): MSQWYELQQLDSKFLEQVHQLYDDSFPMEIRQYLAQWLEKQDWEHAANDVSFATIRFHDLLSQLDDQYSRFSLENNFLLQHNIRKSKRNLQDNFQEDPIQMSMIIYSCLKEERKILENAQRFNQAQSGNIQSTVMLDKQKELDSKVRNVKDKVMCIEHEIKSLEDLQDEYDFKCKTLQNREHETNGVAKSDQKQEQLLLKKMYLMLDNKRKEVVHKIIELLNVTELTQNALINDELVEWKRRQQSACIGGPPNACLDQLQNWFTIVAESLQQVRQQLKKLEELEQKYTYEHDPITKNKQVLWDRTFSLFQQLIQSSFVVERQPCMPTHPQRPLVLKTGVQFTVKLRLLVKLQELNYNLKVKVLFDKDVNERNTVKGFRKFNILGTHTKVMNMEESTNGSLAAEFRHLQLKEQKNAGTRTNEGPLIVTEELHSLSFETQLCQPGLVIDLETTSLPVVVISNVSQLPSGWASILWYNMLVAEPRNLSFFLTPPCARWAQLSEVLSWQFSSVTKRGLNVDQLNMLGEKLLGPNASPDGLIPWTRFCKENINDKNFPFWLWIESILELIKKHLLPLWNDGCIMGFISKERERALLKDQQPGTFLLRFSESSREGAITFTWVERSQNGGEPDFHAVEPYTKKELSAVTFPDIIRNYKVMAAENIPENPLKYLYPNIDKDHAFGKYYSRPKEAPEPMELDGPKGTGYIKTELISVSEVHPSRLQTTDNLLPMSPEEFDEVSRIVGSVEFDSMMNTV

[5] = system: DLD-1; experiment: Inhibition of TNF-alpha/IFN-gamma/IL-1beta-induced human CXCL10 (972 bp) promoter activity expressed in human DLD1 cells assessed as CXCL10 gene expression at 131.5 uM after 5 hrs by RT-PCR method relative to untreated-control
How it was run: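 Cells starved 16 h (0.5% FCS), compound pretreatment 1 h, then TNF-α 10 ng/mL/IFN-γ 10 ng/mL/IL-1β 5 ng/mL for 5 h. Total RNA analysed by two-step qRT-PCR for cxcl10, gapdh-corrected (Pfaffl); induced vs uninduced and treated-induced vs untreated-induced (100%).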

[6] = Cytotoxicity against human DLD1 cells up to 158 uM after 48 hrs by XTT assay; details: dld-1, 48 h
How it was run: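 DLD-1 cells (RPMI 1640, 25 mM HEPES, 10% FCS, 37 °C, 5% CO2) exposed to compound for 48 h; viability read as XTT reduction to coloured formazan.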

[7] = system: DLD-1; experiment: Inhibition of TNF-alpha/IFN-gamma/IL-1beta-induced human CXCL10 (972 bp) promoter activity expressed in human DLD1 cells assessed as reduction in CXCL10 expression pretreated at 131.5 uM for 1 hr prior to 16 hrs cytokine challenge by proteome profiling method relative to untreated-control
How it was run: (§3)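 DLD-1 starved 16 h in 0.5% FCS, seeded 5×10^6 cells/mL, pretreated 1 h with compound, then stimulated 16 h with 10 ng/mL TNF-α, 10 ng/mL IFN-γ, 5 ng/mL IL-1β. Supernatant cytokines/chemokines detected on Human Cytokine Array Panel A antibody array.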

[8] = system: DLD-1; experiment: Inhibition of TNF-alpha/IFN-gamma/IL-1beta-induced human CXCL10 (972 bp) promoter activity expressed in human DLD1 cells assessed as reduction in MIF expression pretreated at 131.5 uM for 1 hr prior to 16 hrs cytokine challenge by proteome profiling method relative to untreated-control; how it was run: as §3
[9] = system: DLD-1; experiment: Inhibition of TNF-alpha/IFN-gamma/IL-1beta-induced human CXCL10 (972 bp) promoter activity expressed in human DLD1 cells assessed as reduction in IL8 expression pretreated at 131.5 uM for 1 hr prior to 16 hrs cytokine challenge by proteome profiling method relative to untreated-control; how it was run: as §3
[10] = system: DLD-1; experiment: Inhibition of TNF-alpha/IFN-gamma/IL-1beta-induced human CXCL10 (972 bp) promoter activity expressed in human DLD1 cells assessed as reduction in CXCL1 expression pretreated at 131.5 uM for 1 hr prior to 16 hrs cytokine challenge by proteome profiling method relative to untreated-control; how it was run: as §3
[11] = system: DLD-1; experiment: Inhibition of TNF-alpha/IFN-gamma/IL-1beta-induced human CXCL10 (972 bp) promoter activity expressed in human DLD1 cells assessed as reduction in IL1-beta expression pretreated at 131.5 uM for 1 hr prior to 16 hrs cytokine challenge by proteome profiling method relative to untreated-control; how it was run: as §3
[12] = system: DLD-1; experiment: Inhibition of TNF-alpha/IFN-gamma/IL-1beta-induced human CXCL10 (972 bp) promoter activity expressed in human DLD1 cells assessed as reduction in IL-27 expression pretreated at 131.5 uM for 1 hr prior to 16 hrs cytokine challenge by proteome profiling method relative to untreated-control; how it was run: as §3
[13] = system: DLD-1; experiment: Inhibition of TNF-alpha/IFN-gamma/IL-1beta-induced human CXCL10 (972 bp) promoter activity expressed in human DLD1 cells assessed as reduction in TNF-alpha expression pretreated at 131.5 uM for 1 hr prior to 16 hrs cytokine challenge by proteome profiling method relative to untreated-control; how it was run: as §3
[14] = target: T2, Nuclear factor NF-kappa-B complex (Homo sapiens) (UniProt Q00653+P19838+Q04206); experiment: Inhibition of NF-kappaB (unknown origin) expressed human DLD1 cells assessed as reduction in IL1-beta gene expression pretreated at 67.75 uM for 1 hr by RT-PCR method relative to untreated-control; details: DLD-1
How it was run: (§4)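 DLD-1 seeded 5×10^5 cells/mL, grown 24 h, starved 16 h in 0.5% FCS, pretreated with compound 1 h, then stimulated with 10 ng/mL TNF-α, 10 ng/mL IFN-γ, 5 ng/mL IL-1β for 5 h. tnf-α, il-1β, inos mRNA by two-step qRT-PCR, Pfaffl relative quantification, normalised to gapdh; stimulated-untreated control = 100%. Mean ± SEM, three independent experiments.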

[15] = target: T2, Nuclear factor NF-kappa-B complex (Homo sapiens); experiment: Inhibition of NF-kappaB (unknown origin) expressed human DLD1 cells assessed as reduction in TNF-alpha gene expression pretreated at 67.75 uM for 1 hr by RT-PCR method relative to untreated-control; details: DLD-1; how it was run: as §4
[16] = target: T2, Nuclear factor NF-kappa-B complex (Homo sapiens); experiment: Inhibition of NF-kappaB (unknown origin) expressed human DLD1 cells assessed as reduction in iNOS gene expression pretreated at 67.75 uM for 1 hr by RT-PCR method relative to untreated-control; details: DLD-1; how it was run: as §4
[17] = target: T1, Signal transducer and activator of transcription 1-alpha/beta (Homo sapiens); experiment: Inhibition of Stat1 (unknown origin) expressed human DLD1 cells assessed as reduction in IL1-beta gene expression pretreated at 67.75 uM for 1 hr by RT-PCR method relative to untreated-control; details: DLD-1; how it was run: as §4
[18] = target: T1, Signal transducer and activator of transcription 1-alpha/beta (Homo sapiens); experiment: Inhibition of Stat1 (unknown origin) expressed human DLD1 cells assessed as reduction in TNF-alpha gene expression pretreated at 67.75 uM for 1 hr by RT-PCR method relative to untreated-control; details: DLD-1; how it was run: as §4
[19] = target: T1, Signal transducer and activator of transcription 1-alpha/beta (Homo sapiens); experiment: Inhibition of Stat1 (unknown origin) expressed in human DLD1 cells assessed as reduction in iNOS gene expression pretreated at 67.75 uM for 1 hr by RT-PCR method relative to untreated-control; details: DLD-1; how it was run: as §4

T2 sequence (P19838 whole entry, looked up): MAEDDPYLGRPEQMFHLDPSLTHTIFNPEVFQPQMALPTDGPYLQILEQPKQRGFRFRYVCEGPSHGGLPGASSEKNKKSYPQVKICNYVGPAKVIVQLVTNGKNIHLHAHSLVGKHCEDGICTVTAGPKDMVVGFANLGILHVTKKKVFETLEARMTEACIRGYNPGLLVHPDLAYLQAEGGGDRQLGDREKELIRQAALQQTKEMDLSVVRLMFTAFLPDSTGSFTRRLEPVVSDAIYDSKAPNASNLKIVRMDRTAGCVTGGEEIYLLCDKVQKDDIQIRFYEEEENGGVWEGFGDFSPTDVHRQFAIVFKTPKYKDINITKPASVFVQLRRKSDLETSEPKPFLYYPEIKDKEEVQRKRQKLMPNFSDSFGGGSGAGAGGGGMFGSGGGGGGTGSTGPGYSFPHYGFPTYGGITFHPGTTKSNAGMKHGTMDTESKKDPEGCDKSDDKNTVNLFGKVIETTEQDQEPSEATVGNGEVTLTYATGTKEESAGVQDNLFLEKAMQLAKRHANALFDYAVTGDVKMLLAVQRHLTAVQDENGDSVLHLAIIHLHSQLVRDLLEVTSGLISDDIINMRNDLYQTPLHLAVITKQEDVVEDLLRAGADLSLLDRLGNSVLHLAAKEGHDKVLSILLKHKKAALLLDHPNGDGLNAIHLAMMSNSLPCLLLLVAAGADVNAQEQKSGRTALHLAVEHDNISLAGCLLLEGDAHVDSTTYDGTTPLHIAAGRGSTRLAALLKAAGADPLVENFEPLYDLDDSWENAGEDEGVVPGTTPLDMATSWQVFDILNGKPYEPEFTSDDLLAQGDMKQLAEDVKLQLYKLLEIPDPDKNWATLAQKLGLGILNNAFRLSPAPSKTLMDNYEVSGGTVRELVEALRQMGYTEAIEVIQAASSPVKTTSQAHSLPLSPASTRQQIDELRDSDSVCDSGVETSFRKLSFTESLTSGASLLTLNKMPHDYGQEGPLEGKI
T2 sequence (Q00653 whole entry, looked up): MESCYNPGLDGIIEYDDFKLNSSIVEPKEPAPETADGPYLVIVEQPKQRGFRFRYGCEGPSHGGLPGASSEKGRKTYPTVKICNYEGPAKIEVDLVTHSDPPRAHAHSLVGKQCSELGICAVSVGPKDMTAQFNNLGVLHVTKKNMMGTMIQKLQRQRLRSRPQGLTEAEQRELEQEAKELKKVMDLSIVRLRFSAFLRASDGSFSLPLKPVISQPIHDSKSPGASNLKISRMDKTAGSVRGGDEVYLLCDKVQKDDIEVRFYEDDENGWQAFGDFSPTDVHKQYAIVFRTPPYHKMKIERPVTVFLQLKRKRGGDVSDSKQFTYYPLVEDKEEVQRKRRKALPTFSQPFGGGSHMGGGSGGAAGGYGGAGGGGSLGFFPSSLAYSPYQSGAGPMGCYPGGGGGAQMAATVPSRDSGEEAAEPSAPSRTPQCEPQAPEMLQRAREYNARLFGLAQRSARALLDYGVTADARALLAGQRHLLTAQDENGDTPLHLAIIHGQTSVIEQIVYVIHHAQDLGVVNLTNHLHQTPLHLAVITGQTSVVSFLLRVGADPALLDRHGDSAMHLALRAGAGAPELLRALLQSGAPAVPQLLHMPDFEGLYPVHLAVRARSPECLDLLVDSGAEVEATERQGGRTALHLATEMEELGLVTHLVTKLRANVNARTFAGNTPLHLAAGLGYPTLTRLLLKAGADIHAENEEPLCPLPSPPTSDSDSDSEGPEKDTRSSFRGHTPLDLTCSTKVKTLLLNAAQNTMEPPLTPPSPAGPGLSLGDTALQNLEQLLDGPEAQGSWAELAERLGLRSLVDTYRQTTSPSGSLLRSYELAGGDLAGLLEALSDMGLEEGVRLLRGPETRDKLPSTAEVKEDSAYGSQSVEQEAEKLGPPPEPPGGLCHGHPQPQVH
T2 sequence (Q04206 whole entry, looked up): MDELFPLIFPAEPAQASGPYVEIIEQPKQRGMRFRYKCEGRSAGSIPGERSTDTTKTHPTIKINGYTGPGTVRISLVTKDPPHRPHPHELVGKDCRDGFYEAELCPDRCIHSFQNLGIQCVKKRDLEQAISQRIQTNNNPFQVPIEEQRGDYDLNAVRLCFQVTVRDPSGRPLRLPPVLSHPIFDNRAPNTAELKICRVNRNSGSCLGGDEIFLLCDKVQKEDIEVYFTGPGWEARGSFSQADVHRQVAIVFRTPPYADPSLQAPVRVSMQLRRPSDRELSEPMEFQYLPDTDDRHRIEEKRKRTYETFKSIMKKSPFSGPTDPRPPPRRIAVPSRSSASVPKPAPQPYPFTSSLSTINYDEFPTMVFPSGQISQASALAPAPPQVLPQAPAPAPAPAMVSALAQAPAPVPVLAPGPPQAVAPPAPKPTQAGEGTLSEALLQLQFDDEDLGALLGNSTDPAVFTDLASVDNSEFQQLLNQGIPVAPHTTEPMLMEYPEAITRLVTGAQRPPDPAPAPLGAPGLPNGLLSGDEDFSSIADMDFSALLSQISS

- IC50 [1]: 55 µM
- IC50 [3]: 49 µM
- inhibition [4]: Dose-dependent effect
- inhibition [14]: Active
- inhibition [15]: Active
- inhibition [16]: Active
- inhibition [17]: Active
- inhibition [18]: Active
- inhibition [19]: Active
Compound: CCCCCC(=O)O[C@@H]1C=C2COC(=O)[C@]2(O)[C@@]2(C)[C@H](O)CCC(C)(C)[C@H]12
- inhibition [2]: Dose-dependent effect
- inhibition [5]: Active
- Activity [6]: Non-toxic
- inhibition [7]: Active
- inhibition [8]: Active
- inhibition [9]: Active
- inhibition [10]: Active
- inhibition [11]: Active
- inhibition [12]: Active
- inhibition [13]: Active
